The values that follow come from ChEMBL document CHEMBL1132403, “Prospective identification of biologically active structures by topomer shape similarity searching” (J Med Chem, 1999).

This test addresses T1, Type-1 angiotensin II receptor B (Rattus norvegicus) (UniProt P29089).
T1 sequence (whole entry): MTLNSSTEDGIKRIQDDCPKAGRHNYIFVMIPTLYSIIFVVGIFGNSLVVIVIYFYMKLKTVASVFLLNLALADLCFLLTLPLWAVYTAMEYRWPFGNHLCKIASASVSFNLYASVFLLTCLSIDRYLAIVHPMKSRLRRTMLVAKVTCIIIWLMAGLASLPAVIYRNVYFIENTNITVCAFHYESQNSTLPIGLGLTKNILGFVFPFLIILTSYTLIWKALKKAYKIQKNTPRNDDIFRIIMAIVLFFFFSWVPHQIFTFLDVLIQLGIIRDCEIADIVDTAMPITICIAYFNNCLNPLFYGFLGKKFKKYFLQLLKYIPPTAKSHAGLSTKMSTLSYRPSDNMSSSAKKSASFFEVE
Nature of the test: Percent displacement of [125I]Sar, Ile-Angiotensin II (A II) binding to rat Angiotensin II receptor, type 1. Also on record: concentration or dose not given beside the values. Summed up: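 Whole-cell competition binding on rat aortic smooth muscle cells expressing rat AT1, seeded 24 h before assay. Radioligand [125I]Sar,Ile-angiotensin II at 0.2 nM in DMEM pH 7.4 with 5 mM MgCl2, 1 mM EDTA and 0.1% BSA. Incubation 2 h at 25 °C with mild shaking. Nonspecific binding defined by 10 μM angiotensin II (final). Cells washed twice with PBS, lysed in 1% Triton X/0.1% BSA, and counted on a γ counter. Assay variability at least ±20%.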
On the technique in general: Displacement assays read how much labelled ligand stays bound in the presence of the test substance.
`O=C(O)c1cccc(-c2ccc(Cn3c(C(F)(F)F)nc4ccccc43)cc2)c1` displayed a Displacement of 33%. Turning to `O=C1COc2cccnc2N1Cc1cccc(-c2cccc(Cc3nnn[nH]3)c2)c1`, the Displacement came to 21%. In the case of `Clc1nc2ccccc2n1Cc1ccc(-c2ccccc2Cc2nnn[nH]2)cc1`, the Displacement was determined as 31%. As for `CCOC(=O)c1cc2ccccc2n1Cc1cccc(-c2ccccc2CC(=O)O)c1`, the Displacement turned out to be 30%.

`CCCc1nccn1Cc1ccc(-c2ccccc2C(=O)O)cc1` had a Displacement of 37%.

Consider `c1ccc(-c2ccc(Cn3c(-c4cscn4)nc4ccccc43)cc2)c(Cc2nnn[nH]2)c1`, for which the Displacement was 35%.

With `CC(C)c1nc2ccccc2n1Cc1ccc(-c2ccccc2-c2nn[nH]n2)cc1`, the Displacement was 69%. `CN(C)c1cnnc2ncn(Cc3cccc(-c4ccccc4C(=O)O)c3)c12` came in with a Displacement of 47%. The compound `O=C(O)c1cccc(-c2ccc(CN3C(=O)C(=O)c4c(Cl)ccc(Cl)c43)cc2)c1` returned a Displacement of 31%. Next, `CSc1nc2ccccc2n1Cc1ccc(-c2ccccc2Cc2nnn[nH]2)cc1`: 38%.
